Reference: ChEMBL document CHEMBL3297651, “Plumbagin downregulates Wnt signaling independent of p53 in human colorectal cancer cells” (J Nat Prod, 2014)
The source made the active and inactive calls. No cut-off for these calls is given here.

Legend:
SW480 [1] = experiment: Inhibition of proto-oncogene protein Wnt in human SW480 cells assessed as downregulation of TCF7L2 protein expression at 6 to 10 uM after 24 hrs by Western blot analysis; type: cell-based
SW480 [2] = experiment: Inhibition of proto-oncogene protein Wnt in human SW480 cells assessed as downregulation of Bcl9l protein expression at 6 to 10 uM after 24 hrs by Western blot analysis; type: cell-based
SW480 [3] = experiment: Inhibition of proto-oncogene protein Wnt in human SW480 cells assessed as downregulation of p300 protein expression at 6 to 10 uM after 24 hrs by Western blot analysis; type: cell-based
HCT-116 [4] = experiment: Inhibition of proto-oncogene protein Wnt in human HCT116 cells expressing p53 assessed as downregulation of beta-catenin protein expression at 10 uM after 24 hrs by Western blot analysis relative to control; type: cell-based
Method in brief: (§1)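 10^6 cells/well in six-well plates treated 24 h with compound (6 μM SW620; 10 μM HCT116 lines) or DMSO control. Lysed 1 h on ice in Tris/NaCl/Triton/deoxycholate buffer with phosphatase and protease inhibitors; 50−75 μg protein on 8−10% SDS-PAGE, PVDF, primary antibodies 1:1000 overnight 4 °C, HRP secondaries 1:10 000, chemiluminescence; β-actin loading control; three independent experiments.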

SW-620 [5] = experiment: Inhibition of proto-oncogene protein Wnt in human SW620 cells assessed as downregulation of TCF7L2 protein expression at 6 uM after 24 hrs by Western blot analysis; type: cell-based; method in brief: as §1
HCT-116 [6] = experiment: Inhibition of proto-oncogene protein Wnt in p53-deficient human HCT116 cells assessed as downregulation of beta-catenin protein expression at 10 uM after 24 hrs by Western blot analysis relative to control; type: cell-based; method in brief: as §1
SW-620 [7] = experiment: Inhibition of proto-oncogene protein Wnt/beta-catenin in human SW620 cells assessed as downregulation of c-Myc protein expression at 6 uM after 24 hrs by Western blot analysis relative to control; type: cell-based; method in brief: as §1
SW-620 [8] = experiment: Inhibition of proto-oncogene protein Wnt in human SW620 cells assessed as downregulation of Bcl9l protein expression at 6 uM after 24 hrs by Western blot analysis; type: cell-based; method in brief: as §1
SW-620 [9] = experiment: Upregulation of HBP1 protein expression in human SW620 cells at 6 uM after 24 hrs by Western blot analysis relative to control; type: functional; method in brief: as §1
HCT-116 [10] = experiment: Inhibition of proto-oncogene protein Wnt/beta-catenin in human HCT116 cells expressing p53 assessed as downregulation of TCF/LEF promoter transcriptional activity at 5 to 10 uM after 24 hrs by TOPFlash/FOPFlash luciferase reporter gene assay; type: cell-based
Method in brief: (§2)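 3 × 10^4 cells/well transfected with TOPFlash or FOPFlash plus Renilla plasmids (200 ng) by lipofectin in serum- and antibiotic-free DMEM. After 6 h, compound added in complete DMEM for 24 h (SW620 1−3 μM; HCT116 lines 5 and 10 μM), DMSO control. Dual luciferase read by photon counting, firefly normalized to Renilla; means ± SE, three independent experiments, Student t-test.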

SW-620 [11] = experiment: Inhibition of proto-oncogene protein Wnt/beta-catenin in human SW620 cells assessed as downregulation of cyclin D1 protein expression at 6 uM after 24 hrs by Western blot analysis relative to control; type: cell-based; method in brief: as §1
SW-620 [12] = experiment: Inhibition of proto-oncogene protein Wnt/beta-catenin in human SW620 cells assessed as downregulation of mutant TCF/LEF promoter transcriptional activity at 1 to 3 uM after 24 hrs by FOPFlash luciferase reporter gene assay; type: cell-based; method in brief: as §2
HCT-116 [13] = experiment: Upregulation of HBP1 protein expression in p53-deficient human HCT116 cells at 10 uM after 24 hrs by Western blot analysis; type: functional, cell-based; method in brief: as §1
HCT-116 [14] = experiment: Upregulation of HBP1 protein expression in human HCT116 cells expressing p53 at 10 uM after 24 hrs by Western blot analysis; type: functional, cell-based; method in brief: as §1
SW480 [15] = experiment: Inhibition of proto-oncogene protein Wnt/beta-catenin in human SW480 cells assessed as downregulation of TCF/LEF promoter transcriptional activity after 24 hrs by TOPFlash luciferase reporter gene assay; type: cell-based
SW480 [16] = experiment: Cytotoxicity against human SW480 cells assessed as cell viability after 24 hrs by MTT assay; type: functional, cell-based
Method in brief: (§3)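 Cells seeded at 5000/well in 96-well plates, adhered overnight, then exposed to compound for 24 or 48 h (0−20 μM for SW480/SW620; 0−30 μM for HCT116 p53+/+ and p53−/−). MTT (5 mg/mL) added for 3.5 h, formazan dissolved in DMSO, OD read at 570 nm with 655 nm reference. Means ± SE from three independent experiments; IC50 derived from viability curves.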

SW-620 [17] = experiment: Inhibition of proto-oncogene protein Wnt/beta-catenin in human SW620 cells assessed as downregulation of vimentin protein expression at 6 uM after 24 hrs by Western blot analysis relative to control; type: cell-based; method in brief: as §1
SW-620 [18] = experiment: Cytotoxicity against human SW620 cells assessed as cell viability after 48 hrs by MTT assay; type: functional, cell-based; method in brief: as §3
SW-620 [19] = experiment: Cytotoxicity against human SW620 cells assessed as cell viability after 24 hrs by MTT assay; type: functional, cell-based; method in brief: as §3
SW-620 [20] = experiment: Inhibition of proto-oncogene protein Wnt in human SW620 cells assessed as downregulation of p300 protein expression at 6 uM after 24 hrs by Western blot analysis; type: cell-based; method in brief: as §1
SW480 [21] = experiment: Inhibition of proto-oncogene protein Wnt in human SW480 cells assessed as downregulation of beta-catenin protein expression at 6 to 10 uM after 24 hrs by Western blot analysis; type: cell-based
HCT-116 [22] = experiment: Cytotoxicity against human HCT116 cells expressing p53 assessed as cell viability after 24 hrs by MTT assay; type: functional, cell-based; conditions: HCT-116, 24 h; method in brief: as §3
SW-620 [23] = experiment: Inhibition of proto-oncogene protein Wnt/beta-catenin in human SW620 cells assessed as downregulation of TCF/LEF promoter transcriptional activity after 24 hrs by TOPFlash luciferase reporter gene assay; type: cell-based; method in brief: as §2
HCT-116 [24] = experiment: Inhibition of proto-oncogene protein Wnt/beta-catenin in p53-deficient human HCT116 cells assessed as downregulation of TCF/LEF promoter transcriptional activity at 5 to 10 uM after 24 hrs by TOPFlash/FOPFlash luciferase reporter gene assay; type: cell-based; method in brief: as §2
SW480 [25] = experiment: Inhibition of proto-oncogene protein Wnt/beta-catenin in human SW480 cells assessed as downregulation of mutant TCF/LEF promoter transcriptional activity at 1 to 3 uM after 24 hrs by FOPFlash luciferase reporter gene assay; type: cell-based
HCT-116 [26] = experiment: Cytotoxicity against p53-deficient human HCT116 cells assessed as cell viability after 24 hrs by MTT assay; type: functional, cell-based; conditions: HCT-116, 24 h; method in brief: as §3
SW-620 [27] = experiment: Inhibition of proto-oncogene protein Wnt in human SW620 cells assessed as downregulation of beta-catenin protein expression at 6 uM after 24 hrs by Western blot analysis; type: cell-based; method in brief: as §1
SW480 [28] = experiment: Cytotoxicity against human SW480 cells assessed as cell viability after 48 hrs by MTT assay; type: functional, cell-based; method in brief: as §3

For `CC1=CC(=O)c2c(O)cccc2C1=O` [PLUMBAGIN], the inhibition (SW480 [1]) was “Active”, the inhibition (SW480 [2]) was “Active” and the inhibition (SW480 [3]) was “Active”. The inhibition (HCT-116 [4]) was 33%, the inhibition (SW-620 [5]) was “Active” and the inhibition (HCT-116 [6]) was 20%. For the same compound, the inhibition (SW-620 [7]) was 50%, the inhibition (SW-620 [8]) was “Active” and the “fold change (FC)” value (SW-620 [9]) was 1.68. The inhibition (HCT-116 [10]) was “Active”, the inhibition (SW-620 [11]) was 50% and the inhibition (SW-620 [12]) was “inactive”. For the same compound, the Activity (HCT-116 [13]) was “Active”, the Activity (HCT-116 [14]) was “Active” and the inhibition (SW480 [15]) was “Dose-dependent effect”. The Activity (SW480 [16]) was “Dose-dependent effect”, the IC50 (SW480 [16]; SW480, 24 h) was 12 µM and the inhibition (SW-620 [17]) was 50%. For the same compound, the Activity (SW-620 [18]) was “Dose-dependent effect”, the IC50 (SW-620 [18]; SW-620, 48 h) was 7.4 µM and the Activity (SW-620 [19]) was “Dose-dependent effect”. For the same compound, the IC50 (SW-620 [19]; SW-620, 24 h) was 7.7 µM, the inhibition (SW-620 [20]) was “Active” and the inhibition (SW480 [21]) was “Active”. The IC50 (HCT-116 [22]) was 20 µM, the inhibition (SW-620 [23]) was “Dose-dependent effect” and the inhibition (HCT-116 [24]) was “Active”. The inhibition (SW480 [25]) was “inactive”, the IC50 (HCT-116 [26]) was 20 µM and the inhibition (SW-620 [27]) was “Active”. The Activity (SW480 [28]) was “Dose-dependent effect” and the IC50 (SW480 [28]; SW480, 48 h) was 7.3 µM.
